For one experiment, the system named is A2780. Put plainly: Antiproliferative activity against human A2780 cells. Format: cell-based.
Experiment [1] deals with Plasmodium falciparum. Put plainly: Resistance factor, ratio of IC50 for chloroquine-resistant Plasmodium falciparum Dd2 to IC50 for chloroquine-sensitive Plasmodium falciparum HB3. It is filed as functional.
For experiment [2], the system named is Plasmodium falciparum. The experiment can be described thus: Antiplasmodial activity against chloroquine-resistant Plasmodium falciparum Dd2 after 72 hrs by SYBR green 1 dye based fluorometric method. It is filed as functional, organism-based. As to conditions: Dd2, 72 h. In a few lines: (§1)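 Sorbitol-synchronised ring-stage cultures (>95% rings), final 1% hematocrit and 0.5% parasitemia, added to prewarmed wells holding sample diluted in complete medium from DMSO stock. Incubated 72 h at 37 °C under 90% N, 5% O2, 5% CO2. SYBR Green I added, 1 h at 37 °C, fluorescence ex 490/em 530 nm. Triplicate IC50s averaged (±S.E.M.); chloroquine positive control.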

The subject of experiment [3] is Plasmodium falciparum. The experiment can be described thus: Antiplasmodial activity against chloroquine-sensitive Plasmodium falciparum HB3 after 72 hrs SYBR green 1 dye based by fluorometric method. Format: functional, organism-based. As to conditions: HB3, 72 h. In a few lines: as §1

SMILES strings stand for the structures. pIC50: −log10 of the molar value.

For `C=C1C(=O)O[C@@H]2[C@@H](C)[C@@H]3C=CC(=O)[C@@]3(C)[C@@H](OC(=O)/C=C(\C)CC)[C@H]1[C@H]2OC(=O)CC(C)(O)CC` (relative stereo), the pIC50 (as a rule, −log10 of the IC50, conventionally taken in molar units) with A2780 was 5.72.
In turn, `C=C1C(=O)O[C@@H]2[C@@H](C)[C@@H]3C=CC(=O)[C@@]3(C)[C@@H](OC(=O)/C(C)=C\C)[C@H]1[C@H]2OC(=O)CC(C)(C)O` (relative stereo) had a pIC50 in the experiment on A2780 of 6.24. Against the preceding compound, the pIC50 is 0.52 log units higher.
The compound `C=C1C(=O)O[C@@H]2[C@@H](C)[C@@H]3C=CC(=O)[C@@]3(C)[C@@H](OC(=O)/C(C)=C\C)[C@H]1[C@H]2OC(=O)CC(C)(O)CC` (relative stereo) had a pIC50 with A2780 of 6.42.
As to `C=C1C(=O)O[C@H]2C[C@@H](C)[C@@H]3[C@@H](OC(=O)C(C)C)C[C@@H](OC(C)=O)[C@@]3(C)[C@@H](OC(C)=O)[C@H]12` [ATHROLIDE A], in the experiment on Plasmodium falciparum [1], the “Ratio IC50” value is recorded as 1. Moreover, the pIC50 in the experiment with Plasmodium falciparum [2] was 4.49; in the experiment with Plasmodium falciparum [3] it was 4.46; in the experiment on A2780 it was 5.68.
For the compound `C=C1C(=O)O[C@H]2C[C@@H](C)[C@@H]3[C@@H](OC(=O)C(C)C)C[C@@H](OC(C)=O)[C@@]3(C)[C@H](O)[C@H]12` [ATHROLIDE B], the pIC50 with A2780 was 5.60.
Compound `CC(=O)O[C@H]1C(=O)[C@@]2(C)[C@H]([C@H](OC(=O)c3ccccc3)[C@]3(O)C[C@H](OC(=O)[C@H](O)[C@@H](NC(=O)c4ccccc4)c4ccccc4)C(C)=C1C3(C)C)[C@]1(OC(C)=O)CO[C@@H]1C[C@@H]2O` [PACLITAXEL] had a pIC50 with A2780 of 7.77.

Values taken from ChEMBL document CHEMBL1833904, “Antiplasmodial and antiproliferative pseudoguaianolides of Athroisma proteiforme from the Madagascar Dry Forest” (J Nat Prod, 2011).
